# The list is not random: actives were taken first. Their share in the collection is about 4.4%.
# EBI2 antag: blocks human EBI2 receptor beta-arrestin signaling. AID 651636. P32249. EBI2 beta-arrestin recruitment, luminescence, 7a,25-OHC stimulated. actives 0.81% (n = 360,000). inhibition, % at 5 µM; in the data active = inhibition above about 38%;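 note: enzyme fragment complementation signal reports receptor beta-arrestin coupling in cells; 0% = agonist plus DMSO wells and 100% = wells without agonist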
# Target sequence (P32249 whole entry, looked up, the tested form may be a part): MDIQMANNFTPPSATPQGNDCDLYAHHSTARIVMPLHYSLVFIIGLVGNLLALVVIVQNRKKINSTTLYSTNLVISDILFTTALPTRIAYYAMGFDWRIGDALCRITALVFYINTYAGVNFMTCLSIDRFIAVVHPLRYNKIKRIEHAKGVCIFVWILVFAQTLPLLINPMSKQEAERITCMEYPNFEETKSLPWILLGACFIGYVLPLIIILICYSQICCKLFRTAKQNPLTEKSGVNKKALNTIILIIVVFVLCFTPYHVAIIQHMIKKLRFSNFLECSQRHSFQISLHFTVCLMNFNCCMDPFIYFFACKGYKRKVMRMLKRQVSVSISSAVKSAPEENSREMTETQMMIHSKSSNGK
# MPTP inh: permeability transition pore inhibition; actives 1.4% (n = 360,000); isolated mouse mitochondria, Ca2+ swelling absorbance, 30 min; inhibition, % at 10 µM; AID 602449;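 active = inhibition of 50% or more, scaled per plate between neutral and stimulator controls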;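 note: 0% = DMSO wells given calcium and 100% = 1 mM EGTA wells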
# SENP1 FRET inh: inhibitors of human SENP1 SUMO protease catalytic domain | actives 0.21% (n = 360,000) | Q9P0U3 | AID 624204 | inhibition, % at 10 µM | recombinant SENP1 catalytic domain, CyPet-SUMO1-YPet FRET cleavage;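 active = inhibition at least 30% at 10 µM, raw YFP signal under a set limit, fluorescence ratio 0.5 to 1.5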;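 note: 0% = enzyme with DMSO and 100% = no enzyme wells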
# Target sequence (Q9P0U3 419-644 limits assumed): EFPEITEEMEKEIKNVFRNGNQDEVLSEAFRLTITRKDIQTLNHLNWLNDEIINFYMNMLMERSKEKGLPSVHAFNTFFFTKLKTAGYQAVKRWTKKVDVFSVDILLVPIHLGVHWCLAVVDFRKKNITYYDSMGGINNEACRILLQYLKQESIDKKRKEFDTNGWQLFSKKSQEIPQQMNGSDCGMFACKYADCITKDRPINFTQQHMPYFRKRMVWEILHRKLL
#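 Assay system – human recombinant His6-tagged SENP1 catalytic domain enzyme · Input – SENP1 enzyme, 20 pM final · Buffer or medium – Tris pH 8 buffer plus EDTA, NaCl, BME, BSA, NP40, catalase · Schedule – 50 min reaction at room temperature · Technique – FRET read of cyan and yellow fluorescence · Control set – no-enzyme wells low, DMSO-plus-enzyme wells high control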
# NR3A LBD binder: modulators (binders) of human NR3A ligand-binding domain | NR3A LBD differential scanning fluorimetry, Tm shift; 0% = protein alone, 100% = glycine-bound protein | Tm shift relative to glycine control, % at 25 µM | actives 2.5% (n = 340,000);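 active = melting temperature shift of at least 10% of the positive control shift, at one fixed dose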
# MPTP counter: membrane potential counter-screen of mitochondrial pore inhibitors; shares compounds with MPTP inh; inhibition, % at 10 µM; actives 78% (n = 5,000); isolated mitochondria, Rhodamine 123 fluorescence; in the data active = inhibition above about 22%;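 note: 0% = DMSO vehicle and 100% = positive control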
# MPTP swell DR: MPTP inhibition, dose response swelling confirmation; shares compounds with MPTP inh; isolated mitochondria swelling, absorbance; IC50, µM; actives 58% (n = 780); in the data active = IC50 below about 20 µM
# MPTP cs DR: active in counter-screen for permeability transition pore inhibitors; isolated mitochondria counterscreen, fluorescence read-out; shares compounds with MPTP inh; AID 651564; actives 49% (n = 780); IC50, µM; in the data active = IC50 below about 80 µM
# The depositor's hits bear a star; x = not tested or not shown.
SMILES,EBI2 antag,MPTP inh,SENP1 FRET inh,NR3A LBD binder,MPTP counter,others
N#CCc1cccnc1Sc1ccc(Cl)cc1,-5.9,2.7,-0.1,-0.1,x,
CC(OC(=O)c1cc(Br)ccc1O)C(=O)Nc1ccc(S(=O)(=O)N2CCCC2)cc1 (centres undefined),-6.1,87.0*,1.9,10.5*,90.7*,
Cc1ccc(S(=O)(=O)NNC(=O)C2CC=CCC2C(=O)O)cc1 (centres undefined),-13.1,55.4*,0.0,-2.7,1.8,MPTP swell DR=>100;MPTP cs DR=>80
O=c1oc2ccccc2c(Nc2ccc(Cl)cc2)c1[N+](=O)[O-],2.8,56.5*,-1.4,1.1,82.5*,
Cc1ccc(S(=O)(=O)/N=C(/Nc2ccc([N+](=O)[O-])cc2)c2ccccc2)cc1,2.5,2.1,-0.5,-10.5,x,
Cc1cc(C(=O)CSc2nc3ccccc3[nH]2)c(C)n1Cc1ccco1,8.6,85.9*,-8.8,13.1*,83.2*,
COc1ccc(C(c2nnnn2C(C)(C)C)N2CCN(C/C=C/c3ccccc3)CC2)cc1 (centres undefined),36.8,-0.2,2.4,x,x,
O=C(Nc1ccc(Cl)c(Cl)c1)Nc1ccccc1O,6.8,97.8*,3.2,466.3*,64.2*,
Cc1cccc(NS(=O)(=O)c2ccc(C3CCCCC3)cc2)c1,0.3,90.2*,0.8,0.0,92.8*,
S=C(NCc1ccco1)Nc1ccc(Oc2ccccc2)cc1,-18.1,77.8*,0.8,-0.7,84.7*,
Cn1c2c(c(=O)n(C)c1=O)C(C(F)(F)F)(C(F)(F)F)N=C(c1ccc(Cl)cc1)N2,-20.5,99.1*,-1.2,3.5,84.0*,
COc1ccccc1NC(=O)Nc1ccc2c(c1)CCC2,-4.3,-0.6,0.0,3.3,x,
Cc1cc(C(=O)N/N=C/c2ccc(-c3ccc([N+](=O)[O-])cc3C)o2)n[nH]1,8.1,-1.4,-25.4,2.8,x,
O=C(c1ccccc1Oc1ccc(C(F)(F)F)cc1[N+](=O)[O-])N1CCOCC1,0.1,1.6,0.2,2.3,x,
CC(=O)Nc1cccc(NC(=S)Nc2ccc(F)c(Cl)c2)c1,-3.8,95.1*,0.2,12.3*,87.0*,
CC(=O)Nc1ccc(CC(=O)NCCC(c2ccccc2)c2ccccc2)cc1,10.2,1.0,4.5,-0.9,x,
CCOC(=O)Cc1csc(NC(=O)CSc2nccn2C)n1,-3.0,0.7,0.4,-0.6,x,
CCc1c(C)nc2ccc(Br)cc2c1Cl,6.4,96.8*,-0.6,2.3,92.5*,
COc1ccccc1NS(=O)(=O)c1ccc(NN=C2CCCC2)c([N+](=O)[O-])c1,-7.7,60.0*,0.0,-8.1,46.9*,
CCOC(=O)c1c(C)[nH]c(C(=O)N/N=C\c2ccccc2Cl)c1C,12.0,92.3*,2.0,-4.6,88.3*,
c1ccc(CNc2nc(NCc3ccccc3)c3ccccc3n2)cc1,-12.2,70.4*,3.4,3.0,108.6*,
O=C(Nc1ccc(F)cc1)Nc1nnc(Cc2ccccc2F)s1,3.9,58.3*,1.1,-1.0,76.9*,
O=C(/C=C/c1ccccc1)NC(NC(=S)Nc1cc(Cl)ccc1Cl)C(Cl)(Cl)Cl (centres undefined),7.8,96.9*,0.0,29.9*,73.5*,
CN(CC(=O)Nc1c(Cl)cccc1Cl)C(=O)CNC(=O)c1ccco1,-1.2,-1.2,-0.2,1.0,x,
CCc1ccc(NC(=O)CSc2nc3ncc(Br)cc3[nH]2)cc1,-0.8,53.8*,-0.7,4.4,87.6*,
SMILES,EBI2 antag,MPTP inh,SENP1 FRET inh,NR3A LBD binder,MPTP counter,others
COc1ccc(NC(=O)c2cccc(S(=O)(=O)Nc3ccc(Br)cc3)c2)cn1,-1.9,96.6*,1.0,21.7*,80.0*,
O=C1/C(=C/c2cccc(Br)c2)SC(=S)N1/N=C/c1cc([N+](=O)[O-])ccc1O,4.0,60.8*,4.6,0.1,12.4,MPTP swell DR=15.3*;MPTP cs DR=<2.5*
c1ccc(-c2nc(-c3cccs3)[nH]c2-c2ccccc2)cc1,-0.1,4.1,7.3,2.0,x,
O=C(Nc1ccc2ccccc2c1)C(c1ccccc1)C1CCCC1 (centres undefined),8.5,78.9*,-2.4,4.7,62.4*,
Cc1c(OCC(=O)OC(C)(C)C)ccc2c3c(c(=O)oc12)CCC3,7.9,62.2*,-6.2,1.0,56.1*,
O=[N+]([O-])c1ccc(NC(=S)NCCc2ccc(F)cc2)cc1,13.9,99.5*,0.9,30.2*,80.9*,
O=C(/C=C/c1ccccc1)NC(NC(=S)Nc1ccc(Cl)cc1)C(Cl)(Cl)Cl (centres undefined),17.7,98.7*,-1.7,24.6*,58.0*,
Cc1cccc(N(C(=O)c2snc(C(N)=O)c2N)C(C(=O)NC2CCCC2)c2ccncc2)c1 (centres undefined),1.5,0.8,-14.5,-1.9,x,
Cc1cccc(N2CCN(c3ccc(N4C(=O)CCCC4=O)cc3[N+](=O)[O-])CC2C)c1 (centres undefined),5.5,1.5,3.4,-8.8,x,
COc1cc2nc(Nc3ccc(F)cc3)nc(N)c2cc1OC,-8.9,-1.3,0.3,9.1,x,
O=S(=O)(Nc1nc2ccccc2s1)c1cnc(Cl)c(Br)c1,-11.9,89.7*,-3.6,6.3,85.5*,
O=C(Nc1ccc(OCc2ccccc2)cc1)c1cccnc1,-14.8,1.6,0.0,1.9,x,
COC(=O)c1ccc(COc2ccccc2/C=C(\C#N)C(=O)Nc2ccc(C)cc2C)cc1,-4.3,0.8,9.6,4.4,x,
O=C(/C=C/c1cccs1)Nc1ccncc1,-7.4,-1.5,1.0,-6.5,x,
CCc1cc2c(NCc3ccccc3)nc(C)nc2s1,5.6,91.2*,-1.6,-3.0,64.6*,
CCN(CC)C(=O)c1cc(Cl)ccn1,-16.7,-1.3,-3.5,-0.6,x,
O=C(NNc1ccc(Cl)nn1)c1ccc(Cl)cc1,2.8,1.0,1.2,1.3,x,
CCC1SC(=NC(=O)c2ccc(Cl)c(Cl)c2)NC1=O (centres undefined),1.6,76.0*,-0.1,-0.5,100.3*,
O=C(N/N=C/c1ccccc1O)NC12CC3CC(CC(C3)C1)C2,42.0,-0.4,0.2,x,x,
O=C(CSc1nnc(CNC(=O)c2ccc(F)cc2)o1)NCc1ccc(F)cc1,-3.4,-0.2,-15.4,-3.8,x,
CC1CN(C(=S)c2cccc([N+](=O)[O-])c2)CC(C)O1 (centres undefined),-8.2,-1.5,0.1,1.3,x,
c1ccc2c(c1)ncn2CCCOc1ccc2c(c1)CCC2,-2.5,53.5*,3.5,1.6,59.9*,
COc1ccc(S(=O)(=O)N(C)c2nc3ccccc3n3c(CC(C)C)nnc23)cc1,8.1,1.8,-1.0,-3.0,x,
CC(=O)Nc1ccc(NC(=O)CN2CCN(c3cccc(C(F)(F)F)c3)CC2)cc1,-8.6,1.9,1.5,-0.6,x,
COc1ccccc1C/C(N)=N/OC(=O)c1cccc([N+](=O)[O-])c1,-6.9,-2.0,-0.2,0.7,x,
CCN(CC)S(=O)(=O)c1cc([N+](=O)[O-])ccc1NNC(=O)Nc1ccc(Cl)c(Cl)c1,10.3,101.6*,1.3,17.6*,76.0*,

# From PubChem
